Source: ChEMBL document CHEMBL1155279, “1,5-Diaryl-2-ethyl pyrrole derivatives as antimycobacterial agents: design, synthesis, and microbiological evaluation” (Eur J Med Chem, 2009)
≈ marks a conversion by molar mass, not a printed value.

Key:
[1] = Protection index, ratio of MNTD for african green monkey Vero cells to MIC for Mycobacterium tuberculosis CIP 103471; assay type: functional
Procedure, shortened: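 Vero cells exposed to drug; after 72 h of incubation, morphology was checked microscopically. MNTD is the highest concentration with no morphological change. PI = MNTD/MIC, with MIC from twofold agar dilution in Middlebrook 7H11 + 10% OADC against M. tuberculosis CIP 103471.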

[2] = test system: Mycobacterium tuberculosis; experiment: Antimycobacterial activity against Mycobacterium tuberculosis CIP 103471 by twofold agar dilution method; assay type: functional
Procedure, shortened: (§1)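 Twofold agar dilution in Middlebrook 7H11 agar with 10% OADC (oleic acid, albumin, dextrose). Compounds dissolved in DMSO at 5 mg/mL (one in ethanol at 6 mg/mL), stock, stored cold. MIC determined for each strain. Strains: M. tuberculosis CIP 103471, H37Rv ATCC 27294, rifampicin-resistant ATCC 35838, M. avium CIP 103317.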

Mycobacterium avium = experiment: Antimycobacterial activity against Mycobacterium avium CIP 103317 by twofold agar dilution method; assay type: functional; procedure, shortened: as §1
[3] = Cytotoxicity against african green monkey Vero cells after 72 hrs; assay type: cell-based; details: chlorocebus sabaeus
Procedure, shortened: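 Vero cells exposed to compounds (stocks 5 mg/mL in DMSO; one compound 6 mg/mL in ethanol). After 72 h incubation, cells examined microscopically for morphological changes. Maximum non-toxic dose (MNTD) taken as the highest drug concentration producing no morphological change.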

[4] = test system: Mycobacterium tuberculosis; experiment: Antimycobacterial activity against Mycobacterium tuberculosis H37Rv by twofold agar dilution method; assay type: functional; procedure, shortened: as §1

Row | SMILES | PI [1] | MIC [2] [µg/mL] | MIC (Mycobacterium avium) [µg/mL] | MNTC at 72 h [3] [µg/mL] | MIC [4] [µg/mL]
1 | Cc1c(CN2CCSCC2)cc(-c2ccccc2)n1-c1ccc(F)cc1 | 20 | 0.4 (≈ 1.09 µM) | – | – | –
2 | Cc1c(CN2CCN(C)CC2)cc(-c2ccc(Cl)cc2)n1-c1ccc(Cl)cc1 | 4 | 1 (≈ 2.41 µM) | 0.5 (≈ 1.21 µM) | 4 | 1 (≈ 2.41 µM)
3 | CCc1c(CN2CCN(C)CC2)cc(-c2ccc(Cl)cc2)n1-c1ccc(Cl)cc1 | 4 | 2 (≈ 4.67 µM) | 4 (≈ 9.34 µM) | 8 | 4 (≈ 9.34 µM)
4 | Cc1c(CN2CCSCC2)cc(-c2ccc(F)cc2)n1-c1ccc(F)cc1 | 8 | 1 (≈ 2.6 µM) | – | – | –
5 | CCc1c(CN2CCSCC2)cc(-c2ccc(F)cc2)n1-c1ccccc1 | 8 | 1 (≈ 2.63 µM) | 8 (≈ 21 µM) | 8 | 1 (≈ 2.63 µM)
6 | CCc1c(CN2CCSCC2)cc(-c2ccccc2)n1-c1ccccc1 | 8 | 2 (≈ 5.52 µM) | 8 (≈ 22.1 µM) | 16 | 4 (≈ 11 µM)
7 | CCc1c(CN2CCSCC2)cc(-c2ccccc2)n1-c1ccc(F)cc1 | 8 | 2 (≈ 5.26 µM) | 16 (≈ 42 µM) | 16 | 4 (≈ 10.5 µM)
8 | CCc1c(CN2CCSCC2)cc(-c2ccc(C)cc2)n1-c1ccc(F)cc1 | >512 | 0.25 (≈ 0.634 µM) | 16 (≈ 40.6 µM) | > 128 | 0.25 (≈ 0.634 µM)
9 | CCc1c(CN2CCSCC2)cc(-c2ccccc2F)n1-c1ccccc1F | 2 | 4 (≈ 10 µM) | 16 (≈ 40.1 µM) | 8 | 8 (≈ 20.1 µM)
10 | CCc1c(CN2CCSCC2)cc(-c2ccc(F)cc2)n1-c1ccccc1F | 4 | 2 (≈ 5.02 µM) | 8 (≈ 20.1 µM) | 8 | 2 (≈ 5.02 µM)
11 | Cc1ccc(-c2cc(CN3CCSCC3)c(C)n2-c2ccc(F)cc2)cc1 | 256 | 0.25 (≈ 0.657 µM) | – | – | –
12 | Cc1c(CN2CCSCC2)cc(-c2ccccc2F)n1-c1ccccc1F | 32 | 1 (≈ 2.6 µM) | – | – | –
13 | Cc1c(CN2CCSCC2)cc(-c2ccc(F)cc2)n1-c1ccccc1 | 8 | 0.5 (≈ 1.36 µM) | – | – | –
14 | Cc1c(CN2CCSCC2)cc(-c2ccc(F)cc2)n1-c1ccccc1F | 16 | 0.5 (≈ 1.3 µM) | – | – | –
15 | CN[C@@H]1[C@H](O[C@H]2[C@H](O[C@H]3[C@H](O)[C@@H](O)[C@H](N=C(N)N)[C@@H](O)[C@@H]3N=C(N)N)O[C@@H](C)[C@]2(O)C=O)O[C@@H](CO)[C@H](O)[C@H]1O [STREPTOMYCIN] | 256 | 0.5 (≈ 0.86 µM) | 8 (≈ 13.8 µM) | 128 | 0.5 (≈ 0.86 µM)
16 | CCc1c(CN2CCSCC2)cc(-c2ccc(F)cc2)n1-c1ccc(F)cc1 | 0.5 | 16 (≈ 40.1 µM) | 16 (≈ 40.1 µM) | 8 | –
17 | CO[C@H]1/C=C/O[C@@]2(C)Oc3c(C)c(O)c4c(O)c(c(/C=N/N5CCN(C)CC5)c(O)c4c3C2=O)NC(=O)/C(C)=C\C=C\[C@H](C)[C@H](O)[C@@H](C)[C@@H](O)[C@@H](C)[C@H](OC(C)=O)[C@@H]1C [RIFAMPIN] | 256 | 0.25 (≈ 0.304 µM) | 0.25 (≈ 0.304 µM) | 64 | 0.25 (≈ 0.304 µM)
18 | Cc1c(CN2CCSCC2)cc(-c2ccccc2)n1-c1ccccc1 | 32 | 1 (≈ 2.87 µM) | – | – | –
